Measured values of several laboratories.
Protocols differ between the studies behind these lines.
Target: Serine/threonine-protein kinase 4 (STK4, Homo sapiens, UniProt Q13043)
Sequence (Q13043 1-487, as in one of the studies): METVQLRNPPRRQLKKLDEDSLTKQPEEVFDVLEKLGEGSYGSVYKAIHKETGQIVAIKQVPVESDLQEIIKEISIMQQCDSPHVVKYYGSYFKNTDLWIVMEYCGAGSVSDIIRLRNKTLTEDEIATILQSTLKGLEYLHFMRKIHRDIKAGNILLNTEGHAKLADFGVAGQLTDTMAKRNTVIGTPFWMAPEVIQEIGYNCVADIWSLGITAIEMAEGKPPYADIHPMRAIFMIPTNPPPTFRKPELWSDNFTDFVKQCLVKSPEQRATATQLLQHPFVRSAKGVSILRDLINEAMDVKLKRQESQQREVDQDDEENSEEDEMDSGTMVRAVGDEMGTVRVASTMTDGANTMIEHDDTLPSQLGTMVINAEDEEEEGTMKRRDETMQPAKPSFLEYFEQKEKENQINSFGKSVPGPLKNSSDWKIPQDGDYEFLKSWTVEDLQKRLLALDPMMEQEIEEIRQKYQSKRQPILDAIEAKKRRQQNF

SMILES | effect on | technique | concentration | remaining binding
COc1ccnn2ncc(-c3ccnc(N(C)C)n3)c12 | binding | – | 1 µM | 100%
Nc1c(C(=O)NCc2ccc(C(=O)NCCCC3CCCCC3)cc2)cnn1-c1ccccc1 | cell-free assay | competition with immobilised ligand | 0.1 µM | 100%
C[C@H]1CCN(c2nccc(-c3cnn4ncccc34)n2)C1 | binding | – | 1 µM | 82%
O=C(NCCCC1CCCCC1)c1ccc(CNC(=O)c2cnn(-c3ccccc3)c2C(F)(F)F)cc1 | cell-free assay | competition with immobilised ligand | 0.1 µM | 100%
Cc1cnc(Nc2ccc(C(=O)N3CCC(N4CCCC4)CC3)cc2)nc1-c1cc2ccccc2s1 | binding | competition with immobilised ligand | 1 µM | 100%
N#CC1(c2ccccn2)CCN(Cc2cc(C(=O)N3CCCC3)c(=O)n3ccccc23)CC1 | cell-free assay | competition with immobilised ligand | 1 µM | 88%
O=C(NCCCN1CCOCC1)c1ccc(Nc2ncc(Cl)c(-c3ccc(Cl)s3)n2)cc1 | binding | competition with immobilised ligand | 1 µM | 90%
COc1cnc(Nc2cccc(S(N)(=O)=O)c2)nc1N1CCN(c2ccccc2)CC1 | binding | competition with immobilised ligand | 1 µM | 100%
c1cncc(-c2cccc(Nc3nccc(NC4CCCCC4)n3)c2)c1 | binding | competition with immobilised ligand | 10 µM | 97%
F[C@@H]1CCN(c2nccc(-c3cnn4ncccc34)n2)C1 | binding | – | 1 µM | 91%
Cc1c(C(=O)O)cc(-c2ccc(C3CCNCC3)cc2)c2ccc(-c3ccc(C(F)(F)F)cc3)cc12 | binding | competition with immobilised ligand | 1 µM | 95%
CNC(=O)[C@@H]1CC[C@@H](n2c(-c3ccc4cnccc4c3)nc3ccc(C(=O)NCc4cccc(C(N)=O)c4)cc32)C1 | binding | competition with immobilised ligand | 1 µM | 81%
O=C(c1ccc(Nc2ncc(Cl)c(-c3ccc(Cl)s3)n2)cc1)N1CCC(N2CCCC2)CC1 | binding | competition with immobilised ligand | 1 µM | 90%
Cc1cnn2ncc(-c3ccnc(N(C)C)n3)c2c1 | binding | – | 1 µM | 97%
CCC(=O)N[C@H]1CC[C@@H](C(=O)N(C)c2ccc(-c3nc4ccccc4o3)cc2)C1 | cell-free assay | competition with immobilised ligand | 1 µM | 100%
c1cnn2ncc(-c3ccnc(N4CCC45COC5)n3)c2c1 | binding | – | 1 µM | 89%
COc1cccc(CNC(=O)c2nc3scc(COCc4ccc(C(=O)O)cc4)c3c(=O)[nH]2)c1 | cell-free assay | competition with immobilised ligand | 1 µM | 75%
O=C(Nc1c[nH]nc1C(=O)NC1CCNCC1)c1cc(F)cc(F)c1 | binding | competition with immobilised ligand | 1 µM | 100%
N[C@@H]1CCN(c2nccc(-c3cnn4ncccc34)n2)C1 | binding | – | 1 µM | 100%
Nc1ncc2c(n1)-c1c([nH]c3ccc(C#CC4CC4)cc13)CCCC2 | binding | competition with immobilised ligand | 1 µM | 100%
